ChEMBL document CHEMBL4680231, “A glutathione-responsive photosensitizer with fluorescence resonance energy transfer characteristics for imaging-guided targeting photodynamic therapy” (Eur J Med Chem, 2020)
pIC50: −log10 of the molar value. Calls of active or inactive are those of the source. No cut-off for these calls is given here.

Columns and labels:
HeLa [1] = experiment: Cytotoxicity against human HeLa cells assessed as reduction cell viability up to 10 uM after 24 hrs in dark condition by MTT assay; format: cell-based
Method in brief: (§1)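 MTT assay. About 6000 cells per well were seeded and left overnight at 37 °C, 5% CO2. Compound was added at a range of concentrations in DMEM (1% DMSO, 0.05% Tween 80) for 24 h in the dark, then the medium was replaced. Irradiated wells received a 670 nm LED at 20 mW·cm⁻² for 2 min (2.4 J·cm⁻²); dark wells were not irradiated. Cells were incubated overnight, then MTT for 4 h, DMSO added, OD read at 490 nm. Three independent experiments, each in sextuplicate. IC50 is the concentration killing 50% of cells.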

HeLa [2] = experiment: Cytotoxicity against human HeLa cells assessed as reduction cell viability preincubated for 24 hrs in dark condition followed by irradiated with 20 mW cm^-2 light by MTT assay; format: functional, cell-based; method in brief: as §1
A549 [3] = experiment: Induction of ROS generation in human A549 cells at 10 uM incubated for 12 hrs irradiated with 20 mW cm^-2 light in presence of vitamin C by DCFH-DA staining based confocal laser scanning microscopic method; format: functional, cell-based
Method in brief: (§2)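 Cells were seeded in confocal dishes overnight. Pretreatment was GSH 5 mM in DMEM for 2 h, or vitamin C 100 μM for 1 h, before compound at 10 μM for 12 h. DCFH-DA was added for 1 h, then 5 PBS washes and transfer to serum-free, phenol red-free DMEM. Cells were irradiated at 670 nm, 20 mW·cm⁻², for 3 min. Confocal imaging used λex 488 nm for DCF and 633 nm for the photosensitizer.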

A549 [4] = experiment: Cytotoxicity against human A549 cells assessed as reduction cell viability up to 10 uM after 24 hrs in dark condition by MTT assay; format: cell-based; conditions: a549, 24 h; method in brief: as §1
Primary lung fibroblast [5] = experiment: Induction of ROS generation in human HELF cells at 10 uM incubated for 12 hrs irradiated with 20 mW cm^-2 light in presence of vitamin C by DCFH-DA staining based confocal laser scanning microscopic method; format: functional, cell-based; method in brief: as §2
[6] = Prodrug activation in human A549 cells assessed as increase in fluorescence at 10 uM after 8 hrs by flow cytometric analysis; format: cell-based; conditions: a549, 8 h
Method in brief: (§3)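 Cells (10^5 per confocal dish) were seeded in DMEM overnight at 37 °C, 5% CO2. They were pretreated with 5 mM GSH in DMEM, or medium alone, for 2 h, then washed. Compound at 10 μM was added for 8 h. Intracellular fluorescence was read by confocal microscopy (excitation 633 nm) or by flow cytometry under the same conditions.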

[7] = Prodrug activation in mouse H22 cells assessed as increase in fluorescence at 10 uM after 8 hrs in presence of GSH by confocal laser scanning microscopic method; format: cell-based; conditions: h22, 8 h; method in brief: as §3
[8] = Prodrug activation in HELF cells assessed as increase in fluorescence at 10 uM after 8 hrs by confocal laser scanning microscopic method; format: cell-based; conditions: human, primary lung fibroblast; method in brief: as §3
H22 [9] = experiment: Photodynamic antitumor activity against mouse H22 cells implanted in Kunming mouse assessed as increase in necrotic cells in tumour at 2 mg/kg, iv administered at […] post-implantation followed by irradiated with 100 mW/cm2 […] and measured up to 15 days by H and E staining based microscopic method; format: functional, organism-based; conditions: time 15.0 day
Method in brief: (§4)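 Mice carried subcutaneous H22 tumours of about 50 mm³ and were randomised into 5 groups of 5. They received saline or compound at 2 mg/kg (100 μL) i.v. on days 1, 4 and 7. Light groups were irradiated at 670 nm, 100 mW/cm², 12 h after each dose. Tumour volume and body weight were recorded daily for 15 days. Tumours were then excised and weighed, fixed in 4% paraformaldehyde, paraffin-embedded and H&E stained. Apoptotic and necrotic areas were scored microscopically.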

HeLa [10] = experiment: Induction of ROS generation in human HeLa cells at 10 uM incubated for 12 hrs irradiated with 20 mW cm^-2 light in presence of GSH by DCFH-DA staining based confocal laser scanning microscopic method; format: functional, cell-based; method in brief: as §2
[11] = Cytotoxicity against human HELF cells assessed as reduction cell viability up to 10 uM after 24 hrs in dark condition by MTT assay; format: cell-based; conditions: primary lung fibroblast; method in brief: as §1
[12] = Drug uptake in tumour of Kunming mouse implanted with H22 cells at 2 mg/kg, iv and measured up to 24 hrs by FMT assay; format: ADME, organism-based, Neoplasm; conditions: in vivo
Method in brief: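 Mice carried subcutaneous back tumours from H22 cells (10^7 cells/mL, 100 μL), used at about 50 mm³. They received a single tail-vein injection of 2 mg/kg (200 μL), with saline as control, 3 mice per group. Whole-body fluorescence molecular tomography was taken at 0, 2, 6, 12 and 24 h. At 24 h, tumour, heart, liver, spleen, lung and kidney were imaged ex vivo.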

H22 [13] = experiment: Photodynamic antitumor activity against mouse H22 cells implanted in Kunming mouse assessed as reduction in tumour volume at 2 mg/kg, iv administered at […] post-implantation followed by irradiated with 100 mW/cm2 […] and measured up to 15 days; format: functional, organism-based; conditions: time 15.0 day; method in brief: as §4
[14] = Prodrug activation in human HeLa cells assessed as increase in fluorescence at 10 uM after 8 hrs in presence of GSH by confocal laser scanning microscopic method; format: cell-based; method in brief: as §3
H22 [15] = experiment: Induction of ROS generation in mouse H22 cells at 10 uM incubated for 12 hrs irradiated with 20 mW cm^-2 light in presence of GSH by DCFH-DA staining based confocal laser scanning microscopic method; format: functional, cell-based; method in brief: as §2
[16] = Prodrug activation in HELF cells assessed as increase in fluorescence at 10 uM after 8 hrs by flow cytometric analysis; format: cell-based; conditions: human, primary lung fibroblast; method in brief: as §3
Primary lung fibroblast [17] = experiment: Induction of ROS generation in human HELF cells at 10 uM incubated for 12 hrs irradiated with 20 mW cm^-2 light in presence of GSH by DCFH-DA staining based confocal laser scanning microscopic method; format: functional, cell-based; method in brief: as §2
A549 [18] = experiment: Cytotoxicity against human A549 cells assessed as reduction cell viability preincubated for 24 hrs in dark condition followed by irradiated with 20 mW cm^-2 light by MTT assay; format: functional, cell-based; method in brief: as §1
[19] = Prodrug activation in human HeLa cells assessed as increase in fluorescence at 10 uM after 8 hrs by flow cytometric analysis; format: cell-based; method in brief: as §3
H22 [20] = experiment: Cytotoxicity against mouse H22 cells assessed as reduction cell viability preincubated for 24 hrs in dark condition followed by irradiated with 20 mW cm^-2 light by MTT assay; format: functional, cell-based; method in brief: as §1
[21] = Prodrug activation in mouse H22 cells assessed as increase in fluorescence at 10 uM after 8 hrs by flow cytometric analysis; format: cell-based; conditions: h22, 8 h; method in brief: as §3
A549 [22] = experiment: Induction of ROS generation in human A549 cells at 10 uM incubated for 12 hrs irradiated with 20 mW cm^-2 light in presence of GSH by DCFH-DA staining based confocal laser scanning microscopic method; format: functional, cell-based; method in brief: as §2
H22 [23] = experiment: Cytotoxicity against mouse H22 cells assessed as reduction cell viability up to 10 uM after 24 hrs in dark condition by MTT assay; format: cell-based; conditions: h22, 24 h; method in brief: as §1
[24] = Photoactivity of compound in PBS with 0.05% Tween 80 assessed as singlet oxygen generation at 10 uM irradiated with 20 mW cm^-2 light in presence on GSH by DMA based fluorescence assay
[25] = Prodrug activation in mouse H22 cells assessed as increase in fluorescence at 10 uM after 8 hrs by confocal laser scanning microscopic method; format: cell-based; conditions: h22, 8 h; method in brief: as §3

Row | Drug metabolism [6] | Drug metabolism [7] | Drug metabolism [8] | Drug uptake [12] | Drug metabolism [14] | Drug metabolism [16] | Drug metabolism [19] | Drug metabolism [21] | Compound | Activity (HeLa [1]) | Activity (A549 [3]) | Activity (A549 [4]) | Activity (Primary lung fibroblast [5]) | Activity (H22 [9]) | Activity (HeLa [10]) | Activity [11] | Activity (H22 [13]) | Activity (H22 [15]) | Activity (Primary lung fibroblast [17]) | Activity (A549 [22]) | Activity (H22 [23]) | other results
1 | Metabolite_Detected | Metabolite_Detected | Metabolite_Notdetected | Active | Metabolite_Detected | Metabolite_Notdetected | Metabolite_Detected | Metabolite_Detected | COCCOCCOCCOc1ccc(/C=C/C2=[N+]3C(=C(c4ccc(OCc5cn(CCSSCCn6cc(COc7ccc(C8=C9C(C)=CC(/C=C/c%10ccc(N(C)C)cc%10)=[N+]9[B-](F)(F)n9c(/C=C/c%10ccc(N(C)C)cc%10)cc(C)c98)cc7)nn6)nn5)cc4)c4c(C)c(I)c(/C=C/c5ccc(OCCOCCOCCOC)cc5)n4[B-]3(F)F)C(C)=C2I)cc1 | Non-Toxic | inactive | Non-Toxic | inactive | Active | Active | Non-Toxic | Active | Active | Active | Active | Non-Toxic | pIC50 (HeLa [2]; light or radiation study): 6.17; pIC50 (A549 [18]; A549, light or radiation study): 6.36; pIC50 (H22 [20]; H22, light or radiation study): 6.32; Drug metabolism [24]: Metabolite detected; Drug metabolism [25]: Metabolite_Detected
2 | Metabolite_Notdetected | Metabolite_Notdetected | Metabolite_Notdetected | Active | Metabolite_Notdetected | Metabolite_Notdetected | Metabolite_Notdetected | Metabolite_Notdetected | COCCOCCOCCOc1ccc(/C=C/C2=[N+]3C(=C(c4ccc(OCc5cn(CCCCCCn6cc(COc7ccc(C8=C9C(C)=CC(/C=C/c%10ccc(N(C)C)cc%10)=[N+]9[B-](F)(F)n9c(/C=C/c%10ccc(N(C)C)cc%10)cc(C)c98)cc7)nn6)nn5)cc4)c4c(C)c(I)c(/C=C/c5ccc(OCCOCCOCCOC)cc5)n4[B-]3(F)F)C(C)=C2I)cc1 | Non-Toxic | inactive | Non-Toxic | inactive | Active | inactive | Non-Toxic | Active | inactive | inactive | inactive | Non-Toxic | Activity (HeLa [2]): inactive; Activity (A549 [18]): inactive; Activity (H22 [20]): inactive; Drug metabolism [24]: Metabolite not detected; Drug metabolism [25]: Metabolite_Notdetected
